Measurements from the RNAGym collection of RNA variant scans (doi:10.1126/science.aae0568).
Fewer inactive variants are shown than the library holds.

B1: tRNA (parent)
chain: GUUCCGUUGGCGUAAUGGUAACGCGUCUCCCUCCUAAGGAGAAGACUGCGGGUUCGAGUCCCGUACGGAACG

Variants of: B1
Assay: yeast fitness relative to wild type (ratio to wild type); higher = fitter; tRNA-Arg(CCU), competitive growth, 37 C, YPD
How it was run: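 Genotype frequency changes were the basis for Darwinian fitness relative to wild type. The frequencies came from 100-nucleotide paired-end sequencing of gene amplicons from the start population and each end population of pooled yeast strains with tRNA-Arg(CCU) gene variants at the native locus. Competition ran in YPD at 37°C for 24 hours in six replicates, genotypes needed ≥ 100 starting reads, and estimates < 0.5 were set to 0.5.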

Compared with C5A A14G G17C C29A C33G C34U A36U, C4U G67A is higher in yeast fitness: 0.648 for the first, 0.904 for the second.

Compared with C4U U7A A20G C24A G51A, C4U U16C C24U is higher in yeast fitness: at most 0.5 for the first, 0.675 for the second.

First: C4U G52C U59C
Second: C4U U28G C60A
The yeast fitness of the first is lower: at most 0.5 for the first, 0.503 for the second.

C4U G18A A21C A65C and C4U U7A C33G A42C cannot be ordered by yeast fitness: at most 0.5 for the first, at most 0.5 for the second.

Going from C4U G25A G48C to C4U G10C U35C G41A C49U, the yeast fitness falls from 0.62 to at most 0.5.

C5A A20C C29G A65U and C5A A14C A36G G39C C46A A65C cannot be ordered by yeast fitness: at most 0.5 for the first, at most 0.5 for the second.

Compared with C5A A15U A21U C61U A69C, C4U G12C A20G U47A C49U A57U C61A is higher in yeast fitness: at most 0.5 for the first, 0.572 for the second.

Compared with C4U G23C G39C G44A, C4U G25A A69C is higher in yeast fitness: at most 0.5 for the first, 0.761 for the second.

First: C4U G25A G48C C62A
Second: C4U U7C
The yeast fitness of the first is lower: 0.551 for the first, 1.08 for the second.

First: C5A A14U G52A
Second: C4U U7G C34G C55U
The yeast fitness of the first is higher: 0.603 for the first, 0.563 for the second.

Going from C4U U53C to C4U G25C G67A, the yeast fitness falls from 0.869 to 0.719.

C5A A20U C31G C49G and C4U G18A G39C G58C G67A cannot be ordered by yeast fitness: at most 0.5 for the first, at most 0.5 for the second.

Going from C4U U28A C66U to C4U G18C G38A A40C, the yeast fitness falls from 0.658 to 0.545.

Going from C4U U64A A70U to C4U U16C A69C, the yeast fitness rises from 0.66 to 0.774.

First: C5A A20C A36G
Second: C4U U16C A42G G58A
The yeast fitness of the first is higher: 0.626 for the first, 0.552 for the second.

Compared with C4U U19C C31A G41C, C4U G23C C29G C31G is lower in yeast fitness: 0.53 for the first, at most 0.5 for the second.

Going from C4U U13G A36U to C5A A15G C24G C29U C34G U35C C46G, the yeast fitness falls from 0.655 to 0.527.

Going from C5A A20G A65U to C5A A20C, the yeast fitness rises from at most 0.5 to 0.799.

First: C5A A20G
Second: C5A A20C C22A C24U C31U
The yeast fitness of the first is higher: 0.933 for the first, 0.685 for the second.

Going from C4U G12C C27U to C4U U16C G48C, the yeast fitness rises from 0.535 to 0.702.

Compared with C4U U26A C31G, C4U G44A C46U A69C is higher in yeast fitness: 0.603 for the first, 0.829 for the second.

First: C4U U16C C61U
Second: C4U U47C G52C C61A
The yeast fitness of the first is higher: 0.737 for the first, at most 0.5 for the second.

C4U U8C A20G A43C C49A C66A and C4U G23A C33G C49A U54G A65G cannot be ordered by yeast fitness: at most 0.5 for the first, at most 0.5 for the second.

Going from C5A to C4U G18C A57U C62U U64A G68C, the yeast fitness falls from 0.995 to at most 0.5.

C5A A20U A70G and C5A A20U C31G C61U cannot be ordered by yeast fitness: at most 0.5 for the first, at most 0.5 for the second.

Compared with C4U U8G A15U C62U, C5A A14U A21C A43C is higher in yeast fitness: at most 0.5 for the first, 0.595 for the second.

Going from C5A A20C C22A A36C A69U to C4U U13C C66U A70C, the yeast fitness rises from 0.587 to 0.618.

Going from C4U G48C C55G A69U to C5A A20U C27A A42G A43G A57C G67C, the yeast fitness rises from at most 0.5 to 0.565.

C4U U8A U32G U35A G68U and C5A A20C C22A A36C C55A A69U cannot be ordered by yeast fitness: at most 0.5 for the first, at most 0.5 for the second.

Compared with C5A A15U A21U, C4U G10U C24U is higher in yeast fitness: 0.56 for the first, 0.625 for the second.

First: C4U U7C C24G C34A A45C G56A C61A A65C A69C A70G
Second: C4U G44C A70C
The yeast fitness of the first is lower: at most 0.5 for the first, 0.782 for the second.

First: C4U G51C U59G
Second: C4U U13G C49A C55U C60U C61U
The yeast fitness of the first is higher: 0.557 for the first, at most 0.5 for the second.

C4U U28C C49G C61U and C4U G18C A21G A57C cannot be ordered by yeast fitness: at most 0.5 for the first, at most 0.5 for the second.

C4U G18A G23C C24G C46G and C4U U7A G10C C27G U32A cannot be ordered by yeast fitness: at most 0.5 for the first, at most 0.5 for the second.

C4U U16A G23A A36G C49G C61A and C5A A20G U35G G41A G56A A70C cannot be ordered by yeast fitness: at most 0.5 for the first, at most 0.5 for the second.

First: C4U G12C C46U G50A
Second: C4U G17C U47C C49A
The yeast fitness of the first is higher: 0.608 for the first, at most 0.5 for the second.

First: C4U G23C U26G A36C A37U A42C A45U C60U C66U A70G
Second: C4U G25A G56A
The yeast fitness of the first is lower: 0.634 for the first, 0.645 for the second.

First: C4U U19C A40U
Second: C4U G12C G51A A65C
The yeast fitness of the first is higher: 0.674 for the first, at most 0.5 for the second.

C4U G38A G58C C66U and C4U G48A G52C U54C cannot be ordered by yeast fitness: at most 0.5 for the first, at most 0.5 for the second.

First: C4U U35C A36G G44C
Second: C5A A14G C22G C62G
The yeast fitness of the first is higher: 0.708 for the first, at most 0.5 for the second.

C4U G52C G67C and C4U G23C G39C G44A G67A cannot be ordered by yeast fitness: at most 0.5 for the first, at most 0.5 for the second.

C4U U19A A37G G44C A57U G68C and C4U U7A C62G cannot be ordered by yeast fitness: at most 0.5 for the first, at most 0.5 for the second.

Going from C5A A15U U47C to C4U U16G A69C, the yeast fitness rises from at most 0.5 to 0.645.

C4U U32A A57C and C4U G18C A45C cannot be ordered by yeast fitness: at most 0.5 for the first, at most 0.5 for the second.

First: C4U G39C G48C
Second: C5A A15U C31G G39A G58A
The yeast fitness of the first is higher: 0.537 for the first, at most 0.5 for the second.

First: C4U G58C U64A
Second: C4U G18C
The yeast fitness of the first is higher: 0.848 for the first, 0.651 for the second.

C4U G12C U28G U32C C62G and C4U U7C G23A A40U A42C cannot be ordered by yeast fitness: at most 0.5 for the first, at most 0.5 for the second.

Going from C5A A14G A20U A37C C49A C66A to C4U U59C A69C, the yeast fitness rises from at most 0.5 to 0.772.

C4U G18C A45U G52A A65U and C4U U26A A37C A42C C49U G56A cannot be ordered by yeast fitness: at most 0.5 for the first, at most 0.5 for the second.

Going from C5A A14C A15G G58C C60U C66G to C4U U28G G38A A43G C46A C49U, the yeast fitness rises from at most 0.5 to 0.608.

First: C4U U32C C34U G38A
Second: C4U G17C G44A C61U
The yeast fitness of the first is lower: at most 0.5 for the first, 0.556 for the second.

First: C4U G38C G41A C61G
Second: C4U G51C G58A U59G
The yeast fitness of the first is higher: 0.707 for the first, at most 0.5 for the second.

C4U U13A A14U U32A G58C and C4U G23A U26A A45C cannot be ordered by yeast fitness: at most 0.5 for the first, at most 0.5 for the second.

Going from C4U G51C to C4U G51A, the yeast fitness rises from 0.637 to 0.942.

First: C4U U8A A20G C24A G52C
Second: C4U G12A C27G C34A C49G
The yeast fitness of the first is higher: 0.598 for the first, at most 0.5 for the second.

First: C4U U28A C30U A57G
Second: C4U U13C C29G G38C
The yeast fitness of the first is higher: 0.547 for the first, at most 0.5 for the second.

First: C4U U7G C34G
Second: C4U G56A C60U
The yeast fitness of the first is higher: 0.554 for the first, at most 0.5 for the second.

First: C4U U26A G56A
Second: C4U U47G
The yeast fitness of the first is higher: 0.632 for the first, 0.616 for the second.

Going from C4U U47A to C4U U47C, the yeast fitness rises from 0.86 to 1.06.

First: C4U U47A C61A
Second: C4U G17A U19G A21G A43G G63A
The yeast fitness of the first is higher: 0.93 for the first, at most 0.5 for the second.

First: C4U U28C G38C C61U
Second: C4U U26G G38U
The yeast fitness of the first is lower: at most 0.5 for the first, 0.508 for the second.

First: C4U U19C C29A A70U
Second: C4U U7A U8A A65U
The yeast fitness of the first is higher: 0.632 for the first, at most 0.5 for the second.

Compared with C5A A15C C66U, C4U G12A A20G C22U C55U A65U is higher in yeast fitness: at most 0.5 for the first, 0.53 for the second.

First: C4U U8A C30U U32G U35A C62U A69C
Second: C4U G63A C66U
The yeast fitness of the first is lower: at most 0.5 for the first, 0.792 for the second.

Going from C5A A20C A36C A45C to C4U U26A A69U, the yeast fitness rises from at most 0.5 to 0.641.

C4U U16A G23A A36G C49G and C5A A20G C24U G38C G56C cannot be ordered by yeast fitness: at most 0.5 for the first, at most 0.5 for the second.

Compared with C4U U32A G58C, C4U U26G C29U A65U G68A is lower in yeast fitness: 0.592 for the first, at most 0.5 for the second.

Going from C4U U35C A42G to C4U U8G G12A, the yeast fitness falls from 0.581 to 0.539.

C5A A20U C55U C61U A65G and C5A A15U A21U U32C cannot be ordered by yeast fitness: at most 0.5 for the first, at most 0.5 for the second.

First: C4U G25A G50C U54C
Second: C4U G52A
The yeast fitness of the first is lower: at most 0.5 for the first, 0.727 for the second.

C4U G18C G38A A40C A65G and C4U U13A A14U C29U A37G G67A cannot be ordered by yeast fitness: at most 0.5 for the first, at most 0.5 for the second.

First: C4U G12C A45C C49U
Second: C5A A20C C22A A36C C61U
The yeast fitness of the first is lower: at most 0.5 for the first, 0.531 for the second.

C4U G56C A65U and C4U U16A A37C cannot be ordered by yeast fitness: at most 0.5 for the first, at most 0.5 for the second.

Going from C5A A20C C24A to C4U U16A A20C U54A G67U, the yeast fitness falls from 0.575 to at most 0.5.

First: C5A A14C
Second: C4U U8A A14U A20C A36C A43C G58C C61A
The yeast fitness of the first is higher: 0.603 for the first, at most 0.5 for the second.

Going from C5A A20G C30A A40U G41C C61G G63C to C5A A15G G18C C29A U54A A65C, the yeast fitness falls from 0.565 to at most 0.5.

C4U G44C C55G A69U and C4U U13C C24U C49U cannot be ordered by yeast fitness: at most 0.5 for the first, at most 0.5 for the second.

C4U U8C C11A G12A U28C G44C and C4U U26C A36C U64A A70C cannot be ordered by yeast fitness: at most 0.5 for the first, at most 0.5 for the second.

Going from C5A A20U C27G G41A A57U U64A to C4U G12C, the yeast fitness rises from 0.642 to 0.884.

C5A A20G U26A A40G G58C G67U and C4U G12A A20G C22U C62U A65C cannot be ordered by yeast fitness: at most 0.5 for the first, at most 0.5 for the second.

Compared with C4U G18A G23C C24G, C4U U35A G44C is higher in yeast fitness: 0.518 for the first, 0.58 for the second.

Going from C4U U8G G12A U54G to C4U U16G U47G, the yeast fitness rises from at most 0.5 to 0.602.

First: C4U U8A U13C C46A
Second: C4U G10C G23A U26C A43G U53A
The yeast fitness of the first is higher: 0.619 for the first, at most 0.5 for the second.

C4U G12A C27G C34A C49A C66U showed a yeast fitness of at most 0.5.
